Screens (PubChem BioAssay)
Rows were chosen to be rich in hits. Some 2.5% of all compounds tested hit in one or more screens of this group.
TRPN1 ag: zebrafish TRPN1 (NompC) channel agonism | activation, % at 3 µM | actives 0.18% (n = 220,000) | HEK293 zebrafish TRPN1-YFP, Fluo-8 calcium fluorescence; 100% = response to 87 µM carbachol | AID 1424;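 active = activation above its plate's cutoff, the mean activation of test wells on that plate plus 3 SD, cut at about 19% in these data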;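 note: 0% = DMSO alone and 100% = 87 µM carbachol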
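Material – zebrafish TRPN1-YFP in HEK293 cells · Doses – 3 µM single point · Schedule – dye 1 h 37 °C plus 30 min RT · Signal – Fluo-8 calcium fluorescence, excitation 470-495 nm, emission 515-575 nm · Read-out – % activation versus carbachol response · Control set – carbachol high, DMSO low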
CHO parental Ca: counter-screen: ATP calcium response change in parental CHO cells. inhibition, % at 5.6 µM. AID 463079. actives 0.63% (n = 330,000). parental CHO-K1, ATP-induced calcium, Fluo-8 fluorescence;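 active = inhibition above that plate's mean sample inhibition plus 3 SD, cut at about 26% in these data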;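 note: 0% = ATP-challenged DMSO wells and 100% = DMSO wells without ATP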
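material = parental CHO cells | also added = ATP as calcium-mobilizing challenge | dosing = single point at 5.6 µM | detection = intracellular calcium via Fluo-8 no-wash fluorescent dye | read-out = % inhibition | benchmarks = low control ATP plus DMSO, high control DMSO only | repeats = one well per compound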
TRPML3 agonist: human mucolipin-3 channel agonism | Q8TDD5 | HEK293 TRPML3-YFP, Fluo-8 calcium fluorescence; 100% = the carbachol control signal | activation, % at 3 µM | actives 0.29% (n = 220,000) | AID 1448;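 active = activation above its plate's cutoff, the mean activation of the plate's test wells plus 3 SD, cut at about 12% in these data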;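 note: 0% = DMSO only wells and 100% = carbachol wells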
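system = HEK293 cells stably carrying human TRPML3-YFP | doses = one concentration, 3 µM nominal, 0.3% DMSO | timing = dye loading 1 h 37 °C then 30 min ambient, 125 s read | detection = Fluo-8 calcium dye fluorescence, ex 470-495, em 515-575 nm | benchmarks = high control carbachol 87 µM, low control DMSO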
OX1R antag-1: antagonists of human orexin 1 receptor; inhibition, % at 5 µM; CHO/OX1R cells, Fluo-8 calcium fluorescence, orexin A; AID 434989; O43613; actives 0.43% (n = 330,000);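 active = inhibition above its plate's threshold, mean inhibition of all tested compounds on the plate plus 3 SD, cut at about 37% in these data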;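 note: 0% = orexin A challenge wells and 100% = SB-334867-A antagonist wells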
Target sequence (O43613 whole entry, looked up): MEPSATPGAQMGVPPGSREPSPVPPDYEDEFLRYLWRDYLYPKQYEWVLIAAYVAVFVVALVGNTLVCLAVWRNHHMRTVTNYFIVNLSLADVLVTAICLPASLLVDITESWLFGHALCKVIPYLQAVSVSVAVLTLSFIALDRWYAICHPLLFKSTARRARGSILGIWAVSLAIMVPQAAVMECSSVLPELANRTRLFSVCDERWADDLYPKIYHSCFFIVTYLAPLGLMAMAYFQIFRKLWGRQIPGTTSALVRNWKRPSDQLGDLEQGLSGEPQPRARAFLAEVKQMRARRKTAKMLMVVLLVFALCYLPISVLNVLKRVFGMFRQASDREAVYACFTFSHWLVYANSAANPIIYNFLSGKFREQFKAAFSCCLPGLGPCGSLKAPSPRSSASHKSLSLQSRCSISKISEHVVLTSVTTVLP
OX1R antag-2: antagonists of human orexin 1 receptor (OX1R). actives 1.8% (n = 330,000). OX1R-expressing cells, FRET antagonist read-out. inhibition, % at 6.6 µM; in the data active = inhibition mostly above about 38%, no sharp cut-off; inactive = mostly below about 40%;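 note: 0% = agonist challenge alone and 100% = reference antagonist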
TRPN1 ag 2: zebrafish TRPN1 agonism as TRPML3 agonist counter-screen; AID 1525; HEK293 zebrafish TRPN1-YFP, Fluo-8 calcium fluorescence; scaled: carbachol wells 100%, DMSO wells 0%; activation, % at 3 µM; shares compounds with TRPML3 agonist; actives 10% (n = 310);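 active = mean activation over replicates above a set limit taken from the earlier TRPN1 channel primary screen, cut at about 19% in these data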;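 note: 100% = carbachol and 0% = 0.3% DMSO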
TRPML3 confirm: human TRPML3 agonism, confirmation; shares compounds with TRPML3 agonist; HEK293 TRPML3-YFP, Fluo-8 calcium fluorescence; 100% set by carbachol, 0% by DMSO; activation, % at 3 µM; actives 80% (n = 310); AID 1526;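 active = activation above a set limit derived from the earlier primary screen, cut at about 12% in these data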
* = called active by the depositor; x = not tested or not shown.

SMILES	TRPN1 ag	CHO parental Ca	TRPML3 agonist	OX1R antag-1	OX1R antag-2	TRPN1 ag 2	TRPML3 confirm
Cc1ccccc1S(=O)(=O)c1c(C)cc(C)n(C(C)C)c1=O	-2	7	30*	-26	9	-3	35*
CC1(C)CSC(=S)N1S(=O)(=O)c1ccccc1	0	-2	32*	-12	10	1	20*
O=C(COC(=O)c1c[nH]c2ccccc12)Nc1ccccc1	x	-4	x	-4	12	x	x
COc1cc(/C=C2\SC(=S)N(Nc3ncc(C(F)(F)F)cc3Cl)C2=O)ccc1O	15	40*	13*	49*	7	29*	15*
COc1ccccc1NS(=O)(=O)c1cc(C(=O)NCCC(C)C)ccc1F	9	1	17*	-20	-4	22*	35*
CCCN(C(=O)COC(=O)CCOc1ccc(C)cc1)c1c(N)n(Cc2ccccc2)c(=O)[nH]c1=O	x	-1	x	-6	9	x	x
Cn1c(=O)c2c(O)c([N+](=O)[O-])c(=O)n(C)c2n(C)c1=O	2	-11	0	2	16	x	x
COc1ccc(CSCC(=O)N/N=C/c2ccc(OCC(=O)NCc3ccco3)cc2)cc1	1	9	1	15	32	x	x
N=C1SCC(=O)N1c1ncc(Cc2cccc(Cl)c2)s1	4	x	45*	x	x	5	26*
C=CCNC(=O)c1c(Cl)cnn1-c1ccc(C)cc1	0	-6	0	-33	14	x	x
CCCCOC(=O)C1=C(C)NC(=O)NC1c1ccccc1 (stereo not given)	x	-6	x	-18	10	x	x
CCn1c(SCC(=O)c2[nH]c(C)c(C(C)=O)c2C)nnc1-c1cccs1	8	5	3	-12	11	x	x
CN(C)S(=O)(=O)N1CCN(c2cc(Cl)ccc2Cl)CC1	-1	-7	16*	-33	13	-2	18*
COc1cc(S(=O)(=O)N2CCCCCC2)ccc1Cl	-2	-15	44*	-31	10	-1	61*
CCCCOc1cc(NCc2ccccc2)c2ncn(C(C)C)c2c1	x	-50	x	-91	24	x	x
CCOC(=O)Cn1cnc2scc(-c3ccc(C)cc3)c2c1=O	x	-12	x	-23	13	x	x
CC(=O)Nc1ccccc1OCC(=O)c1cc(C)n(Cc2cccs2)c1C	16	48*	28*	55*	45	27*	34*
COc1cc2c(cc1OC)C(C)=NCC2	0	-8	0	4	15	x	x
Cc1ccc(S(=O)(=O)n2nccc2-c2c(-c3ccccc3)noc2C)cc1	1	-17	120*	-23	22	-1	94*
CCOc1ccc(NC(=O)c2ccccc2NS(=O)(=O)c2ccc(F)cc2)c([N+](=O)[O-])c1	1	-18	15*	-17	35	10	34*
Cc1ccc(S(=O)(=O)N2CCOCC2)cc1C(=O)N1CCN(S(=O)(=O)c2cccs2)CC1	2	-9	0	-13	4	x	x
O=S(=O)(Cc1cc(Cl)nc(-c2ccccc2)n1)c1ccccc1	-1	-6	19*	-18	7	-1	35*
Cc1onc(-c2ccccc2)c1C(=O)N(Cc1ccco1)Cc1cccs1	-2	x	29*	x	x	-3	19*
CC(=O)Nc1cccc(OCC(=O)Nc2ccccc2)c1	-1	2	0	4	-3	x	x
Cc1ccc(S(=O)(=O)Nc2ccccc2C(=O)Nc2nc(-c3ccc(F)cc3)cs2)cc1	14	26	12*	52*	67*	21*	10
SMILES	TRPN1 ag	CHO parental Ca	TRPML3 agonist	OX1R antag-1	OX1R antag-2	TRPN1 ag 2	TRPML3 confirm
O=C(NC(=O)N1CCN(C(c2ccccc2)c2ccccc2)CC1)c1ccccc1	0	-20	0	-10	20	x	x
Cc1cc(C)c(C2=NOC3C4CCC(C4)C23)c(C)c1 (stereo not given)	-1	-22	24*	-7	9	-2	104*
COc1cc2c(cc1OC)C(c1ccccc1F)NCC2 (stereo not given)	x	6	x	-23	3	x	x
COc1ccc(NC(=O)Cn2c3ccccc3c3nc4n(c(=O)c32)CCS4)cc1OC	x	-14	x	17	25	x	x
CC(=O)Nc1cccc(OC(=O)c2ccoc2C)c1	0	5	13*	-9	11	1	4
COc1ccc2cc(C(=O)NCc3ccco3)c(=O)oc2c1	0	1	0	-6	48	x	x
Cc1ccc(C(=O)NNC(=S)NC(=O)c2ccco2)cc1	18	66*	28*	64*	11	39*	36*
Cc1ccc(S(=O)(=O)Nc2cc(C(F)(F)F)ccc2N2CCOCC2)c(C)c1	6	-35	48*	-31	-5	10	102*
O=S(=O)(c1cnc(Cl)c(Br)c1)N1CCc2ccccc21	-3	-14	14*	-30	24	-2	50*
O=C(COc1ccccc1C(=O)O)Nc1nc2ccc([N+](=O)[O-])cc2s1	17	42*	14*	37	59*	22*	8
O=C(Nc1nc(-c2ccc3ccccc3c2)cs1)C1CCN(S(=O)(=O)c2cccs2)CC1	0	-11	19*	-15	15	3	52*
CC1=C(C(=O)OCc2ccccc2)C(c2cccc([N+](=O)[O-])c2)NC(=O)N1 (stereo not given)	x	-22	x	-36	17	x	x
O=C(Cc1ccc(Br)cc1)NCc1ccccc1	x	2	x	-6	15	x	x
CCC1CCCCN1S(=O)(=O)c1ccc(S(=O)(=O)N(Cc2ccccn2)CC2CCCO2)cc1 (stereo not given)	0	-26	28*	-20	17	2	96*
CC(C)CCSc1cc(NCCO)c([N+](=O)[O-])c2nonc12	0	-8	1	-21	54	x	x
CC(C)c1ccc(S(=O)(=O)/N=C2/C=C(Sc3ncn[nH]3)C(=O)c3ccccc32)cc1	-1	-4	1	-15	57	x	x
O=S(=O)(c1ccc2ccccc2c1)N1CCCCCC1	-2	-15	81*	-28	4	0	62*
CN(C(=O)CSc1nc(N)cc(N)n1)C1CCS(=O)(=O)C1 (stereo not given)	x	-1	x	-8	5	x	x
Cc1ccc(S(=O)(=O)N(C)c2cc(S(=O)(=O)N3CCC(C)CC3)c(C)cc2C)cc1	-1	3	40*	-12	15	-1	73*
